Results reported in ChEMBL document CHEMBL1149315, “Insertion of an aspartic acid moiety into cyclic pseudopeptides: synthesis and biological characterization of potent antagonists for the human Tachykinin NK-2 receptor” (J Med Chem, 2004).
Active and inactive are the calls of the source.

How the values were obtained:
[1] = biological target: T1, Substance-K receptor (Homo sapiens, UniProt P21452); assay: Displacement of [125I]neurokinin A from human NK2 receptor expressed in CHOK1 cells; format: cell-based, CHO-K1
T1 sequence (P21452 whole entry): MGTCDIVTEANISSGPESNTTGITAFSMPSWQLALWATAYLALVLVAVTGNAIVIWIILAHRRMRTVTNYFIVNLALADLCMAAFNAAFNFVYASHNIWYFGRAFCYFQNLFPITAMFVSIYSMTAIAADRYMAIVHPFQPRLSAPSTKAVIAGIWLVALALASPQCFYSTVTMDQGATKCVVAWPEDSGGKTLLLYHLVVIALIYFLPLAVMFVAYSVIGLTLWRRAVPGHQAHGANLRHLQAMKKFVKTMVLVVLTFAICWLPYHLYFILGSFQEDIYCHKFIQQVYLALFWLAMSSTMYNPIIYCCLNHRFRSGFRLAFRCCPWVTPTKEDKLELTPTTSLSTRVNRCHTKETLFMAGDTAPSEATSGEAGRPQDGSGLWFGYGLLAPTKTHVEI
Procedure, shortened: (§1)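 Competition binding was run on membranes of cells stably transfected with the human receptor: U-373MG for NK-1, CHO-K1 for NK-2 and NK-3. NK-1 used [3H][Sar9]SP sulfone at 1.2 nM. Affinity is given as pKi (−log Ki).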

[2] = biological target: T2, Substance-K receptor (Oryctolagus cuniculus) (UniProt P79218); assay: Antagonist activity at NK2 receptor in rabbit pulmonary artery assessed as effect on neurokinin A-induced mechanical activity; format: functional; settings: filed as antagonist
T2 sequence (whole entry): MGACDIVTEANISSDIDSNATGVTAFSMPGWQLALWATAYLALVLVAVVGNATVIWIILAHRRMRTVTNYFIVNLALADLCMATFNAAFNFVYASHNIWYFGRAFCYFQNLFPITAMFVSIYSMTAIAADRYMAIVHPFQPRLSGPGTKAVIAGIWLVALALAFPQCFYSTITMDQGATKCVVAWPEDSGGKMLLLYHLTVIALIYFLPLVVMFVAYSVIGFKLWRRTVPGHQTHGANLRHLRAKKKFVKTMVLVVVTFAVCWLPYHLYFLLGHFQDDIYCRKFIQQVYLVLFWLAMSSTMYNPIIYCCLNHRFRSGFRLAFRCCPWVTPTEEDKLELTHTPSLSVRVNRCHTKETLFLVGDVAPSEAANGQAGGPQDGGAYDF
Procedure, shortened: (§2)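 Isolated smooth muscle strips were held in oxygenated (96% O2/4% CO2) Krebs–Henseleit at NaCl 119, NaHCO3 25, KH2PO4 1.2, MgSO4 1.5, CaCl2 2.5, KCl 4.7 and glucose 11 mM. Cumulative agonist concentration–response curves were run after 15 min antagonist incubation. pKB = log(dose ratio − 1) − log[antagonist], as the mean of individual values.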

[3] = biological target: T3, Substance-K receptor (Rattus norvegicus) (UniProt P16610); assay: Antagonist activity at NK2 receptor in rat urinary bladder assessed as effect on beta-Ala8]NKA(4-10)-induced mechanical activity; format: functional; settings: filed as antagonist; procedure, shortened: as §2
T3 sequence (whole entry): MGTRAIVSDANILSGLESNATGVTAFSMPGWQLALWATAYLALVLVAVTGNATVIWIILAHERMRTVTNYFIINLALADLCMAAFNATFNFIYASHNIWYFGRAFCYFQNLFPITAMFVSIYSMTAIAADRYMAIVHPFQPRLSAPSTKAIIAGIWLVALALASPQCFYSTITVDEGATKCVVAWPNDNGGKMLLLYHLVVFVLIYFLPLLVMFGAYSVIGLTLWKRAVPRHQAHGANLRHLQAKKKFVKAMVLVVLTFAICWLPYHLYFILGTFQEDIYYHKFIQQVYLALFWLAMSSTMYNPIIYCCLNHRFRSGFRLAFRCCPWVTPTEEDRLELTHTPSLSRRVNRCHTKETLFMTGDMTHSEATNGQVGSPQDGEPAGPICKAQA

[4] = biological target: Substance-P receptor (Cavia porcellus) (UniProt P30547); assay: Antagonist activity at NK1 receptor in guinea pig ileum assessed as effect on substance P methyl ester-induced mechanical activity; format: functional, tissue-based; procedure, shortened: as §2
[5] = biological target: T4, Neuromedin-K receptor (Cavia porcellus) (UniProt P30098); assay: Antagonist activity at NK3 receptor in guinea pig ileum assessed as effect on senktide-induced mechanical activity; format: functional, tissue-based; settings: filed as antagonist
T4 sequence (whole entry): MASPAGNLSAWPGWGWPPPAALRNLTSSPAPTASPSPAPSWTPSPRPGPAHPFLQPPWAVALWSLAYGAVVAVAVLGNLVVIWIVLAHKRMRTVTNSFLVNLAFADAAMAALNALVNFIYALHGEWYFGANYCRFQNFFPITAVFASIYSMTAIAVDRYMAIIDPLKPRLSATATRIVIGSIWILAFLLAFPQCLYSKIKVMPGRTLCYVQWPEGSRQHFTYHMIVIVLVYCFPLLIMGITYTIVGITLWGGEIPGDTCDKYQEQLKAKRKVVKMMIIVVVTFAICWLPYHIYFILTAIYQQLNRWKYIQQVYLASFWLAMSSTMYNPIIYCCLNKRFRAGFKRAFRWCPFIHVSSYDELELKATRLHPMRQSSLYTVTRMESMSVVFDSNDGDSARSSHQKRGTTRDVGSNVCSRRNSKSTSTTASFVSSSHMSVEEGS

[6] = tested on: Cavia porcellus; assay: Inhibition of [beta-Ala8]NKA(4-10)-induced bronchoconstriction in anesthetized Dunkin Hartley guinea pig at 100 nmol/kg, it relative to control; format: functional, organism-based; settings: 10 nmol/kg, in the assay text read “10 nmol/kg” for “100 nmol/kg”
Procedure, shortened: (§3)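 Male Dunkin Hartley guinea pigs (350–400 g) were anesthetized with urethane 1.5 g/kg sc, kept at 36 °C and ventilated at 60 strokes/min. After two reproducible control responses to agonist (1 nmol/kg iv, jugular vein), antagonist was given intratracheally near the bronchial bifurcation. Dosing was 5 and 30 min before challenge, with challenges repeated every 30 min up to 4 h. Bronchoconstriction = insufflation pressure rise over basal (mmHg), expressed as % inhibition of control.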

[7] = tested on: Cavia porcellus; assay: Inhibition of [beta-Ala8]NKA(4-10)-induced bronchoconstriction in intratracheally dosed anesthetized Dunkin Hartley guinea pig; format: functional; settings: Trachea, inhaled or nasal; procedure, shortened: as §3
[8] = biological target: Substance-P receptor (Homo sapiens, UniProt P25103); assay: Displacement of [3H][Sar9]SP sulfone from human NK1 receptor expressed in U373MG cells; format: cell-based, U-373MG ATCC; procedure, shortened: as §1
[9] = biological target: T5, Neuromedin-K receptor (Homo sapiens, UniProt P29371); assay: Displacement of [125I][MePhe7]NKB from human NK3 receptor expressed in CHOK1 cells; format: cell-based, CHO-K1; procedure, shortened: as §1
T5 sequence (P29371 whole entry): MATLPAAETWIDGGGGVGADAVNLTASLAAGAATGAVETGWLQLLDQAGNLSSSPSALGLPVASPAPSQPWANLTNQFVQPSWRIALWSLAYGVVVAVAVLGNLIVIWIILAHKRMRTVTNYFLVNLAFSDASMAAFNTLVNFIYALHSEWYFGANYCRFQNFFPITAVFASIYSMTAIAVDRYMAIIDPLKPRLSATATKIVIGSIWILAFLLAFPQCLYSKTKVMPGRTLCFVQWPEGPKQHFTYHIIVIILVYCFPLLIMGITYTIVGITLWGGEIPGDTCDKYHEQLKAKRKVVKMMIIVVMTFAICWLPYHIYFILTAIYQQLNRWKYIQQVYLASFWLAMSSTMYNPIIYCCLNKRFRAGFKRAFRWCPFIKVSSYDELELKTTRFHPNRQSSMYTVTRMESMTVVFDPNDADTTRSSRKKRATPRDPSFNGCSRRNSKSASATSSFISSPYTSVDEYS

[10] = tested on: Cavia porcellus; assay: Inhibition of [beta-Ala8]NKA(4-10)-induced bronchoconstriction in anesthetized Dunkin Hartley guinea pig at 10 nmol/kg, it relative to control; format: functional; procedure, shortened: as §3

Substance-P receptor (Cavia porcellus), sequence (P30547 whole entry): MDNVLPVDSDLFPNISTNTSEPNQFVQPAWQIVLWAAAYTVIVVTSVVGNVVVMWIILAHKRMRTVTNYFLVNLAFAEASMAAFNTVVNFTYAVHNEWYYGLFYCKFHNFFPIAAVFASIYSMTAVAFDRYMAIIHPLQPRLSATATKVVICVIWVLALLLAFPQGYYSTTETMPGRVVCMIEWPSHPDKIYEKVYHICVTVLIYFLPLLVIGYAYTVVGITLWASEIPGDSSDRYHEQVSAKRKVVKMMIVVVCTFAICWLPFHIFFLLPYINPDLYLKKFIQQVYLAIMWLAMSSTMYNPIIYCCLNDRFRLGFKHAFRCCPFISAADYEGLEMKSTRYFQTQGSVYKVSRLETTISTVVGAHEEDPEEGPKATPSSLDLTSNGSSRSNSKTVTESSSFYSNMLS
Substance-P receptor, sequence (P25103 whole entry): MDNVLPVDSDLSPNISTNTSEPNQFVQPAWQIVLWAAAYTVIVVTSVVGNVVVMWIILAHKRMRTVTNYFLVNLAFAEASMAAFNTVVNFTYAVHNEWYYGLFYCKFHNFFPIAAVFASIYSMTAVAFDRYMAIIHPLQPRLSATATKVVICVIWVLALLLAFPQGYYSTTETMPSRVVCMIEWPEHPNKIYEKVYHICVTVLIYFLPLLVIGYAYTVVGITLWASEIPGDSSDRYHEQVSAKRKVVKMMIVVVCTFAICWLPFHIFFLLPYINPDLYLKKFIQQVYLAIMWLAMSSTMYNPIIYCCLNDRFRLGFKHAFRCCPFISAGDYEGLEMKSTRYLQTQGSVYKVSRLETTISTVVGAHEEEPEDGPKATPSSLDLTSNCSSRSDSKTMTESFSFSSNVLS

SMILES | Ki [1] | pKb [2] | pKb [3] | other results
N[C@@H]1CC(=O)N[C@@H](Cc2c[nH]c3ccccc23)C(=O)N[C@@H](Cc2ccccc2)C(=O)N[C@H](Cc2ccc(Cl)c(Cl)c2)CNC1=O | 0.158 nM (antagonist) | 8.1 |  | 
O=C1C[C@@H](N2CCNCC2)C(=O)NC[C@@H](Cc2ccccc2)NC(=O)[C@H](Cc2ccccc2)NC(=O)[C@H](Cc2c[nH]c3ccccc23)N1 | 1.58 nM (antagonist) | 7.7 |  | 
O=C1C[C@@H](N2CCOCC2)C(=O)NC[C@@H](Cc2ccc(Cl)c(Cl)c2)NC(=O)[C@H](Cc2ccccc2)NC(=O)[C@H](Cc2c[nH]c3ccccc23)N1 | 0.251 nM (antagonist) | 8.4 | 8 | 
O=C1C[C@@H](NC(=O)CN2CCC(N3CCCCC3)CC2)C(=O)NC[C@@H](Cc2ccccc2)NC(=O)[C@H](Cc2ccccc2)NC(=O)[C@H](Cc2c[nH]c3ccccc23)N1 |  |  | 9.2 | pKb ([4]; filed as antagonist): 6.8; pKb [5]: 5.8
NS(=O)(=O)N1CCN(CC(=O)N[C@@H]2CC(=O)N[C@@H](Cc3c[nH]c4ccccc34)C(=O)N[C@@H](Cc3ccccc3)C(=O)N[C@H](Cc3ccccc3)CNC2=O)CC1 | 0.1 nM (antagonist) |  | 9.5 | Activity [6]: Active; pKb [4]: < 5.5; ED50 [7]: 0.00027 µmol/kg; pKb [5]: 5.9; Ki [8]: 200 nM (antagonist); Ki [9]: 7.94 µM (antagonist)
N[C@@H]1CC(=O)NC[C@@H](Cc2ccccc2)NC(=O)[C@H](Cc2ccccc2)NC(=O)[C@H](Cc2c[nH]c3ccccc23)NC1=O | 15.8 nM (antagonist) | 7.2 |  | 
O=C1C[C@H](NC2CCOCC2)C(=O)NC[C@@H](Cc2ccccc2)NC(=O)[C@H](Cc2ccccc2)NC(=O)[C@H](Cc2c[nH]c3ccccc23)N1 | 1 nM (antagonist) | 8.6 |  | 
O=C1C[C@H](N2CCOCC2)C(=O)NC[C@@H](Cc2ccccc2)NC(=O)[C@H](Cc2ccccc2)NC(=O)[C@H](Cc2c[nH]c3ccccc23)N1 |  | 8.5 | 8.9 | 
O=C1C[C@@H](NC(=O)CN2CCC(N3CCOCC3)CC2)C(=O)NC[C@@H](Cc2ccccc2)NC(=O)[C@H](Cc2ccccc2)NC(=O)[C@H](Cc2c[nH]c3ccccc23)N1 | 0.158 nM (antagonist) |  | 9.7 | Activity [6]: Active; pKb ([4]; filed as antagonist): 7.5; ED50 [7]: 0.00015 µmol/kg; pKb [5]: 6.4; Ki [8]: 126 nM (antagonist); inhibition in vivo at 0.01 µmol/kg [10]: 80%; Ki [9]: 1.26 µM (antagonist)
O=C1CCC(=O)N[C@@H](Cc2c[nH]c3ccccc23)C(=O)N[C@@H](Cc2ccccc2)C(=O)N[C@H](Cc2ccc(Cl)c(Cl)c2)CN1 |  | 8.1 | 8.1 | 
N[C@@H]1CC(=O)N[C@@H](Cc2c[nH]c3ccccc23)C(=O)N[C@@H](Cc2ccccc2)C(=O)N[C@H](Cc2ccccc2)CNC1=O | 2 nM (antagonist) | 7.9 |  | 
N[C@H]1CC(=O)N[C@@H](Cc2c[nH]c3ccccc23)C(=O)N[C@@H](Cc2ccccc2)C(=O)N[C@H](Cc2ccc(Cl)c(Cl)c2)CNC1=O | 0.2 nM (antagonist) | 8.6 | 8.9 | 
N[C@H]1CC(=O)NC[C@@H](Cc2ccccc2)NC(=O)[C@H](Cc2ccccc2)NC(=O)[C@H](Cc2c[nH]c3ccccc23)NC1=O |  | 7.7 |  | 
O=C1C[C@@H](N2CCOCC2)C(=O)NC[C@@H](Cc2ccccc2)NC(=O)[C@H](Cc2ccccc2)NC(=O)[C@H](Cc2c[nH]c3ccccc23)N1 |  | 8.9 | 9.2 | pKb ([4]; filed as antagonist): 6.2; pKb [5]: 6.1
N[C@H]1CC(=O)N[C@@H](Cc2c[nH]c3ccccc23)C(=O)N[C@@H](Cc2ccccc2)C(=O)N[C@H](Cc2ccccc2)CNC1=O |  | 7.5 |  | 
O=C1C[C@@H](N2CCCCC2)C(=O)NC[C@@H](Cc2ccccc2)NC(=O)[C@H](Cc2ccccc2)NC(=O)[C@H](Cc2c[nH]c3ccccc23)N1 | 1.58 nM (antagonist) | 8.2 |  | 
O=C1C[C@@H](NC2CCOCC2)C(=O)NC[C@@H](Cc2ccccc2)NC(=O)[C@H](Cc2ccccc2)NC(=O)[C@H](Cc2c[nH]c3ccccc23)N1 | 0.0631 nM (antagonist) | 9.2 | 9.1 | pKb ([4]; filed as antagonist): 6.1; pKb [5]: 6.4
